Source: ChEMBL document CHEMBL2203173 (J Med Chem, 2012)

What was measured:
[1] = test system: Mus musculus; test: Toxicity in BALB/c nu/nu mouse xenografted with human DMS53 cells assessed as change in kidney histology at 10 mg/kg, po administered for 3 times a week measured after 20 days; assay type: organism-based, DMS-53; parameters: dose 10 mg/kg, route oral; conditions: in vivo, 480 h
How it was run: (§1)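 Nude mice bearing DMS-53 xenografts gavaged 3 times/week for 20 days, vehicle 30% propylene glycol/saline, vehicle controls, n = 6-11 mice/condition. Sacrifice on day 20. Organ weights and hematological indices recorded. Spleen, kidney, liver, heart, lungs and brain examined histologically, hearts stained with Gomori Trichrome for fibrosis.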

[2] = test system: Mus musculus; test: Toxicity in BALB/c nu/nu mouse xenografted with human DMS53 cells assessed as change in lungs histology at 10 mg/kg, po administered for 3 times a week measured after 20 days; assay type: organism-based, DMS-53; parameters: dose 10 mg/kg, route oral; conditions: in vivo, 480 h; how it was run: as §1
[3] = test system: Mus musculus; test: Toxicity in BALB/c nu/nu mouse xenografted with human DMS53 cells assessed as change in kidney histology at 7.5 mg/kg, po administered for 3 times a week measured after 20 days; assay type: organism-based, DMS-53; parameters: dose 7.5 mg/kg, route oral; conditions: in vivo, 480 h; how it was run: as §1
[4] = test system: Mus musculus; test: Toxicity in BALB/c nu/nu mouse xenografted with human DMS53 cells assessed as cardiac fibrosis at 10 mg/kg, po administered for 3 times a week measured after 20 days using Gomori Trichrome stain; assay type: organism-based, Heart, DMS-53; parameters: dose 10 mg/kg, route oral; conditions: in vivo, 480 h
How it was run: (§2)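 DMS-53 xenograft nude mice given oral gavage 3 times/week in 30% propylene glycol/saline for 20 days. Heart sections taken after 20 days were stained with Gomori Trichrome for fibrosis and viewed at 100×. Other organs were examined histologically.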

[5] = test system: Mus musculus; test: Toxicity in BALB/c nu/nu mouse xenografted with human DMS53 cells assessed as change in lungs histology at 7.5 mg/kg, po administered for 3 times a week measured after 20 days; assay type: organism-based, DMS-53; parameters: dose 7.5 mg/kg, route oral; conditions: in vivo, 480 h
How it was run: (§3)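 DMS-53 xenograft nude mice were gavaged 3 times/week in 30% propylene glycol/saline vehicle for 20 days and then sacrificed. Organ weights and histology of spleen, kidney, liver, heart, lungs and brain were compared with vehicle controls. n = 6-11 mice/condition.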

[6] = test system: Mus musculus; test: Toxicity in BALB/c nu/nu mouse xenografted with human DMS53 cells assessed as change in heart histology at 7.5 mg/kg, po administered for 3 times a week measured after 20 days; assay type: organism-based, DMS-53; parameters: dose 7.5 mg/kg, route oral; conditions: in vivo, 480 h; how it was run: as §1
[7] = test system: Mus musculus; test: Toxicity in BALB/c nu/nu mouse xenografted with human DMS53 cells assessed as change in heart histology at 20 mg/kg, po administered for 3 times a week measured after 20 days; assay type: organism-based, DMS-53; parameters: dose 20 mg/kg, route oral; conditions: in vivo, 480 h; how it was run: as §1
[8] = test system: Mus musculus; test: Toxicity in BALB/c nu/nu mouse xenografted with human DMS53 cells assessed as change in brain histology at 20 mg/kg, po administered for 3 times a week measured after 20 days; assay type: organism-based, DMS-53; parameters: dose 20 mg/kg, route oral; conditions: in vivo, 480 h; how it was run: as §1
[9] = test system: MRC5; test: Antiproliferative activity at human MRC5 cells after 72 hrs by MTT assay; assay type: functional, cell-based; conditions: MRC5, 72 h
[10] = test system: Mus musculus; test: Toxicity in BALB/c nu/nu mouse xenografted with human DMS53 cells assessed as change in spleen histology at 20 mg/kg, po administered for 3 times a week measured after 20 days; assay type: organism-based, DMS-53; parameters: dose 20 mg/kg, route oral; conditions: in vivo, 480 h; how it was run: as §3
[11] = test system: Mus musculus; test: Toxicity in BALB/c nu/nu mouse xenografted with human DMS53 cells assessed as change in hematocrit level at 10 mg/kg, po administered for 3 times a week measured after 20 days; assay type: organism-based, DMS-53; parameters: dose 10 mg/kg, route oral; conditions: in vivo, 480 h; how it was run: as §1
[12] = test system: A549; test: Antiproliferative activity at human A549 cells after 72 hrs by MTT assay; assay type: functional, cell-based
[13] = test system: DMS-53; test: Antiproliferative activity at human DMS53 cells after 72 hrs by MTT assay; assay type: functional, cell-based; conditions: Homo sapiens, DMS-53, 72 h
[14] = test system: Mus musculus; test: Toxicity in BALB/c nu/nu mouse xenografted with human DMS53 cells assessed as change in spleen weight at 10 mg/kg, po administered for 3 times a week measured after 20 days; assay type: organism-based, DMS-53; parameters: dose 10 mg/kg, route oral; conditions: in vivo, 480 h; how it was run: as §3
[15] = test system: Mus musculus; test: Toxicity in BALB/c nu/nu mouse xenografted with human DMS53 cells assessed as change in lungs histology at 20 mg/kg, po administered for 3 times a week measured after 20 days; assay type: organism-based, DMS-53; parameters: dose 20 mg/kg, route oral; conditions: in vivo, 480 h; how it was run: as §1
[16] = test system: Mus musculus; test: Toxicity in BALB/c nu/nu mouse xenografted with human DMS53 cells assessed as change in hemoglobin level at 10 mg/kg, po administered for 3 times a week measured after 20 days; assay type: organism-based, DMS-53; parameters: dose 10 mg/kg, route oral; conditions: in vivo, 480 h; how it was run: as §1
[17] = test system: Mus musculus; test: Toxicity in BALB/c nu/nu mouse xenografted with human DMS53 cells assessed as change in kidney histology at 20 mg/kg, po administered for 3 times a week measured after 20 days; assay type: organism-based, DMS-53; parameters: dose 20 mg/kg, route oral; conditions: in vivo, 480 h; how it was run: as §1
[18] = test system: Mus musculus; test: Cardiotoxicity in human DMS53 cells xenografted BALB/c nu/nu mouse at 20 mg/kg, po administered for 3 times a week measured after 20 days; assay type: toxicity, organism-based, DMS-53; parameters: dose 20 mg/kg, route oral; conditions: in vivo, 480 h; how it was run: as §2
[19] = test system: Mus musculus; test: Cardiotoxicity in human DMS53 cells xenografted BALB/c nu/nu mouse at 10 mg/kg, po administered for 3 times a week measured after 20 days; assay type: toxicity, organism-based, DMS-53; parameters: dose 10 mg/kg, route oral; conditions: in vivo, 480 h; how it was run: as §2
[20] = test system: Mus musculus; test: Toxicity in BALB/c nu/nu mouse xenografted with human DMS53 cells assessed as change in liver histology at 10 mg/kg, po administered for 3 times a week measured after 20 days; assay type: organism-based, DMS-53; parameters: dose 10 mg/kg, route oral; conditions: in vivo, 480 h; how it was run: as §1
[21] = test system: Mus musculus; test: Toxicity in BALB/c nu/nu mouse xenografted with human DMS53 cells assessed as cardiac fibrosis at 7.5 mg/kg, po administered for 3 times a week measured after 20 days using Gomori Trichrome stain; assay type: organism-based, Heart, DMS-53; parameters: dose 7.5 mg/kg, route oral; conditions: in vivo, 480 h; how it was run: as §2
[22] = test system: Mus musculus; test: Toxicity in BALB/c nu/nu mouse xenografted with human DMS53 cells assessed as change in spleen histology at 7.5 mg/kg, po administered for 3 times a week measured after 20 days; assay type: organism-based, DMS-53; parameters: dose 7.5 mg/kg, route oral; conditions: in vivo, 480 h; how it was run: as §3
[23] = test system: Mus musculus; test: Toxicity in BALB/c nu/nu mouse xenografted with human DMS53 cells assessed as change in heart histology at 10 mg/kg, po administered for 3 times a week measured after 20 days; assay type: organism-based, DMS-53; parameters: dose 10 mg/kg, route oral; conditions: in vivo, 480 h; how it was run: as §1
[24] = test system: Mus musculus; test: Toxicity in BALB/c nu/nu mouse xenografted with human DMS53 cells assessed as cardiac fibrosis at 20 mg/kg, po administered for 3 times a week measured after 20 days using Gomori Trichrome stain; assay type: organism-based, Heart, DMS-53; parameters: dose 20 mg/kg, route oral; conditions: in vivo, 480 h; how it was run: as §2
[25] = test system: Mus musculus; test: Toxicity in BALB/c nu/nu mouse xenografted with human DMS53 cells assessed as change in liver histology at 20 mg/kg, po administered for 3 times a week measured after 20 days; assay type: organism-based, DMS-53; parameters: dose 20 mg/kg, route oral; conditions: in vivo, 480 h; how it was run: as §1
[26] = test system: Mus musculus; test: Toxicity in BALB/c nu/nu mouse xenografted with human DMS53 cells assessed as change in brain histology at 10 mg/kg, po administered for 3 times a week measured after 20 days; assay type: organism-based, DMS-53; parameters: dose 10 mg/kg, route oral; conditions: in vivo, 480 h; how it was run: as §1
[27] = test system: Mus musculus; test: Toxicity in BALB/c nu/nu mouse xenografted with human DMS53 cells assessed as change in spleen histology at 10 mg/kg, po administered for 3 times a week measured after 20 days; assay type: organism-based, DMS-53; parameters: dose 10 mg/kg, route oral; conditions: in vivo, 480 h; how it was run: as §3
[28] = test system: Mus musculus; test: Cardiotoxicity in BALB/c nu/nu mouse xenografted with human DMS53 cells at 7.5 mg/kg, po administered for 3 times a week measured after 20 days; assay type: toxicity, organism-based, DMS-53; parameters: dose 7.5 mg/kg, route oral; conditions: in vivo, 480 h; how it was run: as §2
[29] = test system: Mus musculus; test: Toxicity in BALB/c nu/nu mouse xenografted with human DMS53 cells assessed as change in liver histology at 7.5 mg/kg, po administered for 3 times a week measured after 20 days; assay type: organism-based, DMS-53; parameters: dose 7.5 mg/kg, route oral; conditions: in vivo, 480 h; how it was run: as §1
[30] = test system: Mus musculus; test: Toxicity in BALB/c nu/nu mouse xenografted with human DMS53 cells assessed as change in heart weight at 10 mg/kg, po administered for 3 times a week measured after 20 days; assay type: organism-based, DMS-53; parameters: dose 10 mg/kg, route oral; conditions: in vivo, 480 h; how it was run: as §1
[31] = Toxicity in po dosed BALB/c nu/nu mouse xenografted with human DMS53 cells measured for 28 days; assay type: organism-based, DMS-53; conditions: in vivo
How it was run: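 Oral dose-range-finding study to set the maximum tolerated dose in nude mice bearing DMS-53 tumors, with dosing over a 28-day treatment period.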

Compound	Activity [1]	Activity [2]	Activity [3]	Activity [4]	Activity [5]	Activity [6]	Activity [7]	Activity [8]	IC50 [9] [nM]	Activity [10]	Activity [11]	IC50 [13] [nM]	Activity [14]	Activity [15]	Activity [16]	Activity [17]	Activity [18]	Activity [19]	Activity [20]	Activity [21]	other results
CCN(C)C(=S)NN=C(c1ccccn1)c1ccccn1.Cl	Non-toxic	Non-toxic	Non-toxic	Non-toxic	Non-toxic	Non-toxic	Non-toxic	Non-toxic	> 10000	Non-toxic	Toxic	6	Non-toxic	Non-toxic	Toxic	Non-toxic	Non-toxic	Non-toxic	Non-toxic	Non-toxic	IC50 ([12]; a549): 1 nM; Activity [22]: Non-toxic; Activity [23]: Non-toxic; Activity [24]: Non-toxic; Activity [25]: Non-toxic; Activity [26]: Non-toxic; Activity [27]: Non-toxic; Activity [28]: Non-toxic; Activity [29]: Non-toxic; Activity [30]: Toxic; MTD at 672 h [31]: 10 mg/kg
CN(C(=S)NN=C(c1ccccn1)c1ccccn1)C1CCCCC1.Cl	Non-toxic	Non-toxic	Non-toxic	Non-toxic	Non-toxic	Non-toxic	Non-toxic	Non-toxic	> 10000	Non-toxic	Non-toxic	7	Non-toxic	Non-toxic	Non-toxic	Non-toxic	Non-toxic	Non-toxic	Non-toxic	Non-toxic	IC50 ([12]; Homo sapiens, A549, 72 h): 4 nM; Activity [22]: Non-toxic; Activity [23]: Non-toxic; Activity [24]: Non-toxic; Activity [25]: Non-toxic; Activity [26]: Non-toxic; Activity [27]: Non-toxic; Activity [28]: Non-toxic; Activity [29]: Non-toxic; Activity [30]: Non-toxic; MTD at 672 h [31]: 20 mg/kg
